From ChEMBL document CHEMBL1133663, “Synthesis and biological evaluation of 3,4-diaryloxazolones: A new class of orally active cyclooxygenase-2 inhibitors” (J Med Chem, 2000)

Tests used:
[1] = molecular target: Prostaglandin G/H synthase 1 (Homo sapiens, UniProt P23219)
Rattus norvegicus [2] = test: In vivo inhibition of carrageenan-induced hyperalgesia in rats; format: functional
Procedure, shortened: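 Fasted male Wistar rats (200-230 g) given oral drug, then 0.1 mL 1% carrageenan into the left hind paw 1 h later. At 5 h, walking difficulty was scored 0-2 by a blinded observer. Percentage inhibition was taken against vehicle, and ED50 was found by linear regression over four doses (6-8 rats/group).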

Rattus norvegicus [3] = test: In vivo inhibition of pyresis in rats; format: functional
Procedure, shortened: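 Male Wistar rats (180-200 g, 6/group) were injected subcutaneously with 15% yeast extract in saline ([…]) and fasted overnight. Next morning rectal temperature was taken, and oral dosing followed 1 h later. Temperature was recorded hourly for 5 h.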

Rattus norvegicus [4] = test: In vivo inhibition of adjuvant arthritis in rats; format: functional
Rattus norvegicus [5] = test: In vivo inhibition of carrageenan-induced air pouch in rats; format: functional
Procedure, shortened: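 Air pouch made in fasted male Wistar rats (150-175 g, 6/group) by injecting 20 mL air subcutaneously on the back on day 0. Oral gavage on day 3, then 5 mL 0.4% carrageenan into the pouch 1 h later.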

Rattus norvegicus [6] = test: Inhibition of carrageenan paw edema in rats; format: functional
Procedure, shortened: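 Fasted male Wistar rats (150-175 g, 6/group) dosed orally in 0.5% methyl cellulose/0.1% Tween (10 mL/kg). One hour later, 0.1 mL 1% carrageenan in saline was given subcutaneously into the left hind paw.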

Rattus norvegicus [7] = species: Rattus norvegicus; test: Hemoglobin levels in the different assays ranged from 11.5-14.7 g/dl.; format: functional
Rattus norvegicus [8] = test: Effect on non perforated ulcers(NPU) at the dose of 100 mg/kg.; format: functional
Procedure, shortened: (§1)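 Male Wistar rats (150-175 g), fed freely, 10/group, dosed orally once daily for 4 consecutive days in 0.5% methyl cellulose/0.1% Tween. Anaesthetised 24 h after last dose; cardiac blood taken for hemoglobin. Whole intestine opened and scored macroscopically for perforated and nonperforated ulcers (index 0-3); value is ulcer score per incidence (% animals with ulcers).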

Rattus norvegicus [9] = test: Effect on perforated ulcers(PU) at the dose of 100 mg/kg.; format: functional
Procedure, shortened: as §1

Rattus norvegicus [10] = test: Effect on perforated ulcers(PU) at the dose of 10 mg/kg.; format: functional
Procedure, shortened: as §1

Rattus norvegicus [11] = test: Effect on non perforated ulcers(NPU) at the dose of 10 mg/kg.; format: functional
Procedure, shortened: as §1

Prostaglandin G/H synthase 1, sequence (P23219 whole entry): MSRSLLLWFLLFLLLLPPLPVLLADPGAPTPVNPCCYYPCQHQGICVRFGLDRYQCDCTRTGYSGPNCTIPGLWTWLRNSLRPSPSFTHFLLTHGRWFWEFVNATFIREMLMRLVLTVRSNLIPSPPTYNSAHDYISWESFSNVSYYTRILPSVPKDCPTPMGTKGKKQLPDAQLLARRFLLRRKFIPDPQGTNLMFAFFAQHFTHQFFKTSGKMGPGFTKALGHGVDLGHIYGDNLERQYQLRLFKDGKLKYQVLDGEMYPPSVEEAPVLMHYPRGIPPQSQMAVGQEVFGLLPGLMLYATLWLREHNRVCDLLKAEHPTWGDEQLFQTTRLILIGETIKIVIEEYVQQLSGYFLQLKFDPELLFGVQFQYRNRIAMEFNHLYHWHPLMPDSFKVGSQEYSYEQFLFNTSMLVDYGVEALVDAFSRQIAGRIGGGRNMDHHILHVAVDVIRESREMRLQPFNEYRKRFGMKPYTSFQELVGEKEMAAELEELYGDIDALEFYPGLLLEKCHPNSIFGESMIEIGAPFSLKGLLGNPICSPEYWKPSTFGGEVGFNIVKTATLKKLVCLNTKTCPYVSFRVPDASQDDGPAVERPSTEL

| Compound | IC50 [1] [µM] | ED50 (Rattus norvegicus [2]) [mg/kg] | ED50 (Rattus norvegicus [3]) [mg/kg] | ED50 (Rattus norvegicus [4]) [mg/kg] | ED35 (Rattus norvegicus [5]) [mg/kg] | ED35 (Rattus norvegicus [6]) [mg/kg] | Hgb levels (Rattus norvegicus [7]) [g/dL] | Ulcer score (Rattus norvegicus [8]) | Ulcer score (Rattus norvegicus [9]) | Ulcer score (Rattus norvegicus [10]) | Ulcer score (Rattus norvegicus [11]) |
| --- | --- | --- | --- | --- | --- | --- | --- | --- | --- | --- | --- |
| NS(=O)(=O)c1ccc(-c2coc(=O)n2-c2ccccc2)cc1 | 24.4 | 1.1 | 0.5 | 0.15 | 1.2 | 0.4 | 14.8 | 0 | 0 | – | – |
| NS(=O)(=O)c1ccc(-c2coc(=O)n2-c2cccc(C(=O)O)c2)cc1 | > 100 | – | – | – | – | – | – | – | – | – | – |
| Cc1ccccc1-n1c(-c2ccc(S(N)(=O)=O)cc2)coc1=O | 29 | – | – | – | – | – | – | – | – | – | – |
| Cc1oc(=O)n(-c2ccc(F)cc2)c1-c1ccc(S(N)(=O)=O)cc1 | 45.8 | 14 | – | 3 | – | 1.1 | – | – | – | – | – |
| NS(=O)(=O)c1ccc(-c2coc(=O)n2-c2cccc3ccccc23)cc1 | 37.1 | – | – | – | – | – | – | – | – | – | – |
| COc1ccc(-n2c(-c3ccc(S(N)(=O)=O)cc3)coc2=O)cc1 | 0.9 | – | – | – | – | – | – | – | – | – | – |
| Cc1ccc(-n2c(-c3ccc(S(N)(=O)=O)cc3)coc2=O)cc1 | 10.9 | 3.8 | 3.3 | 0.34 | 1.7 | 0.7 | 12.9 | 0 | 0 | – | – |
| CS(=O)(=O)c1ccc(-c2coc(=O)n2-c2ccc(F)cc2)cc1 | 5.1 | 2.5 | – | 2.8 | – | 0.6 | – | – | – | – | – |
| COc1ccc2cc([C@H](C)C(=O)O)ccc2c1 [NAPROXEN] | – | 5.2 | 0.8 | 6.1 | 1.4 | 0.45 | 7.5 | – | – | – | – |
| CS(=O)(=O)c1ccc(-c2coc(=O)n2-c2ccccc2)cc1 | 33.6 | – | – | – | – | – | – | – | – | – | – |
| NS(=O)(=O)c1ccc(-c2coc(=O)n2C2CCCCC2)cc1 | > 100 | – | – | – | – | – | – | – | – | – | – |
| NS(=O)(=O)c1ccc(-c2coc(=O)n2-c2cccc(Cl)c2)cc1 | 10.8 | – | – | – | – | 1.3 | – | – | – | – | – |
| CS(=O)(=O)c1ccc(-c2coc(=O)n2-c2ccc(C(F)(F)F)cc2)cc1 | > 100 | – | – | – | – | – | – | – | – | – | – |
| CS(=O)(=O)c1ccc(-c2coc(=O)n2-c2ccc(F)cc2F)cc1 | 6.94 | 21 | – | 2.5 | – | 1.4 | – | – | – | – | – |
| Cc1ccc(-n2c(-c3ccc(S(C)(=O)=O)cc3)coc2=O)cc1 | 11.6 | – | – | – | – | – | – | – | – | – | – |
| NS(=O)(=O)c1ccc(-c2coc(=O)n2-c2ccccc2F)cc1 | 27.9 | 2.7 | 1.2 | 0.27 | 1.6 | 1.7 | 11.6 | 0 | 0 | – | – |
| COc1ccc2c(c1)c(CC(=O)O)c(C)n2C(=O)c1ccc(Cl)cc1 [INDOMETHACIN] | – | 1.2 | 1.5 | 0.22 | 2 | 1 | 5.7 | – | – | 280 | 300 |
| Cc1cccc(-n2c(-c3ccc(S(N)(=O)=O)cc3)c(C)oc2=O)c1 | 16.9 | – | – | – | – | – | – | – | – | – | – |

| Compound | IC50 [1] [µM] | ED50 (Rattus norvegicus [2]) [mg/kg] | ED50 (Rattus norvegicus [3]) [mg/kg] | ED50 (Rattus norvegicus [4]) [mg/kg] | ED35 (Rattus norvegicus [5]) [mg/kg] | ED35 (Rattus norvegicus [6]) [mg/kg] | Hgb levels (Rattus norvegicus [7]) [g/dL] | Ulcer score (Rattus norvegicus [8]) | Ulcer score (Rattus norvegicus [9]) | Ulcer score (Rattus norvegicus [10]) | Ulcer score (Rattus norvegicus [11]) |
| --- | --- | --- | --- | --- | --- | --- | --- | --- | --- | --- | --- |
| Cc1oc(=O)n(-c2ccccc2)c1-c1ccc(S(N)(=O)=O)cc1 | 49.3 | 7.7 | – | > 3 | – | 1.7 | – | – | – | – | – |
| COc1ccc(-n2c(-c3ccc(S(N)(=O)=O)cc3)coc2=O)cc1F | 5.1 | – | – | – | – | 3 | – | – | – | – | – |
| NS(=O)(=O)c1ccc(-c2coc(=O)n2-c2ccc(F)cc2)cc1 | 13.2 | 3.9 | 2.4 | 0.6 | 0.4 | 2 | 12.6 | 0 | 0 | – | – |
| NS(=O)(=O)c1ccc(-c2coc(=O)n2-c2ccc(Cl)c(Cl)c2)cc1 | 1.5 | – | – | – | – | – | – | – | – | – | – |
| NS(=O)(=O)c1ccc(-c2coc(=O)n2-c2ccc(C(F)(F)F)cc2)cc1 | > 100 | 8.1 | 11 | 1 | 2.6 | 2.4 | 11.5 | 0 | 0 | – | – |
| NS(=O)(=O)c1ccc(-c2coc(=O)n2-c2ccccc2Cl)cc1 | 35.4 | – | – | – | – | – | – | – | – | – | – |
| Cc1ccc(-c2cc(C(F)(F)F)nn2-c2ccc(S(N)(=O)=O)cc2)cc1 [CELECOXIB] | – | 6.2 | 0.6 | 0.5 | 3 | 1.1 | 13.2 | 0 | 0 | – | – |
| NS(=O)(=O)c1ccc(-c2coc(=O)n2-c2ccc(F)cc2F)cc1 | 15.3 | – | – | – | – | – | – | – | – | – | – |
| NS(=O)(=O)c1ccc(-c2coc(=O)n2-c2ccc(C(=O)O)cc2)cc1 | > 100 | – | – | – | – | – | – | – | – | – | – |
| CS(=O)(=O)c1ccc(-c2coc(=O)n2-c2ccc(Cl)cc2)cc1 | 13.6 | – | – | – | – | 10 | – | – | – | – | – |
| Cc1oc(=O)n(-c2ccc(Cl)c(Cl)c2)c1-c1ccc(S(N)(=O)=O)cc1 | 8.7 | 3 | 8.7 | 1.6 | 0.85 | 4.4 | 14.6 | 0 | 0 | – | – |
| CCc1ccc(-n2c(-c3ccc(S(N)(=O)=O)cc3)coc2=O)cc1 | 10.4 | – | – | – | – | – | – | – | – | – | – |
| CS(=O)(=O)c1ccc(-c2coc(=O)n2-c2ccccc2F)cc1 | 13.4 | 32 | – | > 3 | – | 2.4 | – | – | – | – | – |
| COc1ccc(-n2c(-c3ccc(S(N)(=O)=O)cc3)coc2=O)cc1Cl | 5.8 | – | – | – | – | 2.4 | – | – | – | – | – |
| CCc1ccc(-n2c(-c3ccc(S(C)(=O)=O)cc3)coc2=O)cc1 | 42.4 | – | – | – | – | – | – | – | – | – | – |
| NS(=O)(=O)c1ccc(-c2coc(=O)n2-c2ccc(Cl)cc2)cc1 | 7 | 0.5 | 2.3 | 0.2 | 1.2 | 1.6 | 12.5 | 2.1 | 3 | – | – |
| Cc1cccc(-n2c(-c3ccc(S(N)(=O)=O)cc3)coc2=O)c1 | 6.6 | 7.2 | 1.8 | 0.6 | 0.47 | 0.9 | 12.8 | 0 | 0 | – | – |
| Cc1ccc(-n2c(-c3ccc(S(N)(=O)=O)cc3)c(C)oc2=O)cc1 | 43.5 | – | – | – | – | 2.6 | – | – | – | – | – |
